Measured values of several laboratories.
Lines come from different studies, so protocols differ.
Target: Ephrin type-A receptor 1 (EPHA1, Homo sapiens, UniProt P21709)
Sequence (P21709 26-976, as in one of the studies): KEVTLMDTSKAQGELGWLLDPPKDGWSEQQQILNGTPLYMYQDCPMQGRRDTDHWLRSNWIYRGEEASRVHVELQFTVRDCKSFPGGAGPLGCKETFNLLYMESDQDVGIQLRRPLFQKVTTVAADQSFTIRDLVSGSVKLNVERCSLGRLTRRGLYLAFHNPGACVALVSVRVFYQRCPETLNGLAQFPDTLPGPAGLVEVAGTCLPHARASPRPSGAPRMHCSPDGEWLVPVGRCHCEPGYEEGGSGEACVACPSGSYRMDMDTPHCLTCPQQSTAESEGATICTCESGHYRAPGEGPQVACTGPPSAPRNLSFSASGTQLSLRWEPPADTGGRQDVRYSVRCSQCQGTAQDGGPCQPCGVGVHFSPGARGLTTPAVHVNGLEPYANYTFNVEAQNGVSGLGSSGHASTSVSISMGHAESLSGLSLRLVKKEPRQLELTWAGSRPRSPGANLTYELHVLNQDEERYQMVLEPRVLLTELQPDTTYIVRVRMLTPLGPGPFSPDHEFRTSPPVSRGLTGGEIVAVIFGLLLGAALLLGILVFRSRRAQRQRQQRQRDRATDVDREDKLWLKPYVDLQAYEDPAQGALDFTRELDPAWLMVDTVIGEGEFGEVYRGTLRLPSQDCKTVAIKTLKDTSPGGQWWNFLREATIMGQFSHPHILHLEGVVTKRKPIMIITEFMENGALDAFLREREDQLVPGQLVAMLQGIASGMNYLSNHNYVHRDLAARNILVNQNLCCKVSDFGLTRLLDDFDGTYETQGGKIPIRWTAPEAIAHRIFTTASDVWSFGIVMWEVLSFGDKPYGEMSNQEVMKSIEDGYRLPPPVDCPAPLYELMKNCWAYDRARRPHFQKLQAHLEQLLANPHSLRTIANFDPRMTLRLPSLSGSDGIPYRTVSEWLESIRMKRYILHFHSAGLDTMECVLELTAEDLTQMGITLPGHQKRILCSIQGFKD

| Structure (SMILES) | observed | mode | method | tested at | quantity | result |
| --- | --- | --- | --- | --- | --- | --- |
| COc1ccc2c(c1)O[C@H](c1ccc(OC)c(OC)c1)C[C@@H]2NC(=O)C1(c2ccc3c(c2)OC(F)(F)O3)CC1 | cell-free assay | – | competition with immobilised ligand | 1 µM | remaining binding | 88% |
| Cc1sc(C(=O)NC2COC2)cc1-n1cc(NC(=O)Nc2c(F)cccc2Cl)cn1 | enzyme activity | inhibitor | – | 10 µM | remaining activity | 88.5% |
| Cc1ccc(Nc2nccc(N(C)c3ccc4c(C)n(C)nc4c3)n2)cc1S(N)(=O)=O | enzyme activity | inhibitor | – | 0.3 µM | inhibition | 23% |
| O=C(NCCCC1CCCCC1)c1ccc(CNC(=O)c2cnn(-c3ccccc3)c2C(F)(F)F)cc1 | cell-free assay | – | competition with immobilised ligand | 0.1 µM | remaining binding | 100% |
| COc1cc(-c2cc(-c3ccc(N4CCNCC4)cc3)cnc2C)cc(OC)c1OC | enzyme activity | inhibitor | – | 0.1 µM | inhibition | 3% |
| CN1CCN(c2cnc3c(C4CCN(C(=O)c5ccc(OC(F)(F)F)cc5N)CC4)ncnc3c2)CC1 | cell-free assay | – | competition with immobilised ligand | 1 µM | remaining binding | 95% |
| O=C(Nc1cnn(-c2csc(C(=O)NC3COC3)c2)c1)Nc1c(F)cccc1Cl | enzyme activity | inhibitor | – | 5 µM | remaining activity | 88.4% |
| CCCS(=O)(=O)Nc1ccc(F)c(C(=O)c2c[nH]c3ncc(-c4ccc(Cl)cc4)cc23)c1F | enzyme activity | inhibitor | – | 1 µM | inhibition | < 10% |
| CCCCNc1ncc2c(-c3ccc(F)cc3)nn(C[C@H]3CC[C@H](N)CC3)c2n1 | target engagement in cells | inhibitor | chemoproteomics | 20 mM | inhibition | > 97% |
| COc1cc2ncnc(Nc3ccc(Oc4ccccc4)c(C)c3C)c2cc1OC | enzyme activity | inhibitor | – | 1 µM | inhibition | 8% |
| CNC(=O)c1cc(Oc2ccc(NC(=O)Nc3ccc(Cl)c(C(F)(F)F)c3)cc2)ccn1 | enzyme activity | inhibitor | – | 0.3 µM | inhibition | 23% |
| COc1cc(Nc2c(C#N)cnc3cc(OCCCN4CCN(C)CC4)c(OC)cc23)c(Cl)cc1Cl | cell-free assay | – | – | 0.5 µM | remaining signal | 97.7% |
| Cc1ccc(C(=O)Nc2ccc(CN3CCN(C)CC3)c(C(F)(F)F)c2)cc1C#Cc1cnc2cccnn12 | cell-free assay | – | – | 23.5 nM | remaining signal | 55% |
| O=C(N[C@H]1CCCCC/C=C\C2C[C@@]2(C(=O)O)NC(=O)[C@@H]2C[C@@H](Oc3ccncc3)CN2C1=O)OC1CCCC1 (some centres unmarked) | cell-free assay | – | competition with immobilised ligand | 1 µM | remaining binding | 90% |
| CNC(=O)c1cc2c(Oc3ccc(NC(=O)C4(C(=O)Nc5ccc(F)cc5)CC4)cc3)ccnc2cc1OC | enzyme activity | inhibitor | radiometric | 1 µM | inhibition | 90% |
| O=C1CCc2cc(Nc3cc(OC4CCOCC4)c([N+](=O)[O-])cc3Cl)ccc2N1 | cell-free assay | – | competition with immobilised ligand | 1 µM | remaining binding | 81% |
| C[C@@H]1CCN(C(=O)CC#N)C[C@@H]1N(C)c1ncnc2[nH]ccc12 | cell-free assay | – | – | 0.5 µM | remaining signal | 98% |
| CCN(CC)CCNC(=O)c1c(C)[nH]c(/C=C2\C(=O)Nc3ccc(F)cc32)c1C | enzyme activity | inhibitor | – | 10 µM | inhibition | 62% |
| F[C@@H]1CCN(c2nccc(-c3cnn4ncccc34)n2)C1 | binding | – | – | 1 µM | remaining binding | 79% |
| CO[C@@H](C)c1c(Nc2ccc([C@@H](N(C)C(=O)C3CCS(=O)(=O)CC3)C(F)(F)F)cc2)cnc2cc(Cl)nn12 | cell-free assay | – | competition with immobilised ligand | 1 µM | remaining binding | 97% |
| O=C1Nc2ccc(Cl)cc2C1=Cc1cc(Cl)c(O)c(Cl)c1 | cell-free assay | – | – | 0.5 µM | remaining signal | 88.9% |
| CC(C)(C)c1nc(-c2cccc(NS(=O)(=O)c3c(F)cccc3F)c2F)c(-c2ccnc(N)n2)s1 | enzyme activity | inhibitor | radiometric | 1 µM | remaining activity | 81% |
| CNC(=O)Nc1ccc2c(c1)[C@@]1(CC2)OC(=O)N(CC(=O)N(Cc2ccc(F)cc2)[C@@H](C)C(F)(F)F)C1=O | cell-free assay | – | competition with immobilised ligand | 1 µM | remaining binding | 100% |
| Cc1ccc(C(=O)NCc2ccsc2)cc1C#Cc1cn(C(C)C)c2ncnc(N)c12 | enzyme activity | inhibitor | – | 1 µM | activity vs control | 45% |
| c1ccc(CNc2nc(N3CCOc4ccccc43)nc3c2CCCC3)cc1 | target engagement in cells | inhibitor | chemoproteomics | 20 mM | inhibition | -26.1% |
| C[C@@H]1CN(c2cc(-c3nn(C)c4ccc(OC5(C)CC5)cc34)ncn2)C[C@H](C)O1 | cell-free assay | – | competition with immobilised ligand | 1 µM | remaining binding | 100% |
